ChEMBL document CHEMBL1147841, “Synthesis and biological study of 2-amino-4-aryl-5-chloropyrimidine analogues as inhibitors of VEGFR-2 and cyclin dependent kinase 1 (CDK1)” (Bioorg Med Chem Lett, 2007)

Experiments:
[1] = test system: HCT-116; assay: Antiproliferative activity against human HCT116 cells; assay type: functional, cell-based
[2] = Clearance in Sprague-Dawley rat; assay type: ADME, organism-based; details: in vivo
In short: (§1)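 Male Sprague-Dawley rats were given single doses orally at 10 mg/kg in 0.5% Methocel and intravenously at 2 mg/kg in 10% Solutol. Plasma concentrations were followed to derive AUC (µM h), Cmax (µM), half-life (h), clearance (mL/min/kg), steady-state volume of distribution (L/kg) and oral bioavailability (%).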

[3] = biological target: Vascular endothelial growth factor receptor 2 (Homo sapiens, UniProt P35968); assay: Inhibition of VEGFR2
[4] = biological target: Cyclin-dependent kinase 1 (Homo sapiens, UniProt P06493); assay: Inhibition of CDK1
[5] = Half life in Sprague-Dawley rat at 2 mg/kg, iv; assay type: ADME, organism-based; parameters: dose 2 mg/kg, route intravenous; details: in vivo; in short: as §1
[6] = AUC in Sprague-Dawley rat at 10 mg/kg, po; assay type: ADME, organism-based; parameters: dose 10 mg/kg, route oral; details: plasma; in short: as §1
[7] = Cmax in Sprague-Dawley rat at 10 mg/kg, po; assay type: ADME, organism-based; parameters: dose 10 mg/kg, route oral; details: in vivo; in short: as §1
[8] = test system: HeLa; assay: Antiproliferative activity against human HeLa cells; assay type: functional, cell-based
[9] = Volume of distribution at steady state in Sprague-Dawley rat; assay type: ADME, organism-based; details: in vivo, read-out: Vss; in short: as §1
[10] = test system: A-375; assay: Antiproliferative activity against human A375 cells; assay type: functional, cell-based
[11] = Bioavailability in Sprague-Dawley rat at 10 mg/kg, po; assay type: ADME, organism-based; details: in vivo; in short: as §1
[12] = AUC in Sprague-Dawley rat at 2 mg/kg, iv; assay type: ADME, organism-based; parameters: dose 2 mg/kg, route intravenous; details: plasma; in short: as §1
[13] = Half life in Sprague-Dawley rat at 10 mg/kg, po; assay type: ADME, organism-based; parameters: dose 10 mg/kg, route oral; details: in vivo; in short: as §1
[14] = Cmax in Sprague-Dawley rat at 2 mg/kg, iv; assay type: ADME, organism-based; parameters: dose 2 mg/kg, route intravenous; details: in vivo; in short: as §1

Vascular endothelial growth factor receptor 2, sequence (P35968 whole entry): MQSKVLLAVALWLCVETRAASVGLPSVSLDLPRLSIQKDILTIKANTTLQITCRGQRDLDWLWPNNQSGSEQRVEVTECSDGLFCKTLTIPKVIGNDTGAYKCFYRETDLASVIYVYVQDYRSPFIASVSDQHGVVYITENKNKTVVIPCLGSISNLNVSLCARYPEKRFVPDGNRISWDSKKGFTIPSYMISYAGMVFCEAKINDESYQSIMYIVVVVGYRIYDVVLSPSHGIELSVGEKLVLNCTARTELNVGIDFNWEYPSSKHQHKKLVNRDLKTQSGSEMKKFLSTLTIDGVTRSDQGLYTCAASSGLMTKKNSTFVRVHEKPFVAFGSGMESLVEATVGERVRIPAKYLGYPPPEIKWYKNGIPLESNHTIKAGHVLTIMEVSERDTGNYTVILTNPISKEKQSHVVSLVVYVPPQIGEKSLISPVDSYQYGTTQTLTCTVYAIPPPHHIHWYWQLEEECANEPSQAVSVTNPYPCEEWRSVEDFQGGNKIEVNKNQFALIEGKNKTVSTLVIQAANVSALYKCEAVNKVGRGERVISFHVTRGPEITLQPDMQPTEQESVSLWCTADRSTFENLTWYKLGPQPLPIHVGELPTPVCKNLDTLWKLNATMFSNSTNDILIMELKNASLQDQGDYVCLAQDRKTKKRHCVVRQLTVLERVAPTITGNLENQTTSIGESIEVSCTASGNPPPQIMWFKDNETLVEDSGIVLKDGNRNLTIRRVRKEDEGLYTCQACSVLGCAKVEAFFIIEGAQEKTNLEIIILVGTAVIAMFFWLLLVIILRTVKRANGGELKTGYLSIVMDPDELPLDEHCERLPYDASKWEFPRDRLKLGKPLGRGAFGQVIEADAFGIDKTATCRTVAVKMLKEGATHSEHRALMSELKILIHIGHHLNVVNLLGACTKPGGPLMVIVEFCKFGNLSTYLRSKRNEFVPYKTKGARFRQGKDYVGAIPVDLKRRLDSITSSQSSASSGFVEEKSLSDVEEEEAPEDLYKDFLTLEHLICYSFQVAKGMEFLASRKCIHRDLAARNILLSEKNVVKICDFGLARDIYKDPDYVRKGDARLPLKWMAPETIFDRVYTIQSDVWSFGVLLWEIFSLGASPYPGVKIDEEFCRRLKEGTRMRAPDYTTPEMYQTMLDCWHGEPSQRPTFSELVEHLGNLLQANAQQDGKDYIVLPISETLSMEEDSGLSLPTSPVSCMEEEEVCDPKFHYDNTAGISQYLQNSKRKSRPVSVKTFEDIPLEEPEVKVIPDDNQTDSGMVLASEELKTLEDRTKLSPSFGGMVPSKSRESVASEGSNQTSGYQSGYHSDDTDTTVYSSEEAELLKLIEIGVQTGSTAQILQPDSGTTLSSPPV
Cyclin-dependent kinase 1, sequence (P06493 whole entry): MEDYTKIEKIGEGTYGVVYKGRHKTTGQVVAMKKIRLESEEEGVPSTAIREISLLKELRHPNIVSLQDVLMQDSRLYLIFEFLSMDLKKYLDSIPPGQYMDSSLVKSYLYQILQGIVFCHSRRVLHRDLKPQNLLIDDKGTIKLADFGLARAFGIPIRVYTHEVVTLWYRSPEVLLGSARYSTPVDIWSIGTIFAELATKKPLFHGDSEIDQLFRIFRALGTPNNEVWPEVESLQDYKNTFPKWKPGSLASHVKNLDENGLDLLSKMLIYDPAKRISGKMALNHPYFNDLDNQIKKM

Row | IC50 [1] | clearance [2] | IC50 [3] | IC50 [4] | half-life [5] | AUC [6] | Cmax [7] | IC50 [8] | Vd [9] | IC50 [10] | bioavailability [11] | AUC [12] | half-life [13] | Cmax [14] | Compound
1 | 1600 nM | 34 mL/min/kg | 69 nM | 687 nM | 294 min | 7.65 µM·h | 1110 nM | 2920 nM | 10.7 L/kg | 1370 nM | 55% | 2.77 µM·h | 270 min | 1430 nM | CC(C)(N)c1ccc(-c2nc(Nc3ccc(CCO)cc3)ncc2Cl)cc1
2 | 359 nM | – | 26 nM | 808 nM | – | – | – | 339 nM | – | 247 nM | – | – | – | – | CC(C)(N)c1ccc(-c2nc(Nc3ccc(CCN4CCCC4)cc3)ncc2Cl)cc1
3 | 3220 nM | – | 148 nM | 2770 nM | – | – | – | 3010 nM | – | 3170 nM | – | – | – | – | CC(C)(N)c1ccc(-c2nc(Nc3ccc(CCN4CCOCC4)cc3)ncc2Cl)cc1
4 | 3760 nM | – | 314 nM | 781 nM | – | – | – | 3060 nM | – | 3970 nM | – | – | – | – | CN(C)CCc1ccc(Nc2ncc(Cl)c(-c3n[nH]c4ccccc34)n2)cc1
5 | 3050 nM | – | 7 nM | 180 nM | – | – | – | 3330 nM | – | 3930 nM | – | – | – | – | CN1CCN(CCc2ccc(Nc3ncc(Cl)c(-c4c[nH]c5ccccc45)n3)cc2)CC1
6 | 1680 nM | 51 mL/min/kg | 16 nM | 1540 nM | 234 min | 5.74 µM·h | 720 nM | 973 nM | 16.3 L/kg | 1970 nM | 70% | 1.63 µM·h | 156 min | 670 nM | Clc1cnc(Nc2ccc(CCN3CCCC3)cc2)nc1-c1ccc2cc[nH]c2c1
7 | 228 nM | – | 159 nM | 461 nM | – | – | – | 1240 nM | – | 16 nM | – | – | – | – | CN(C)CCc1ccc(Nc2ncc(Cl)c(-c3cccs3)n2)cc1
8 | 3690 nM | – | 348 nM | 1040 nM | – | – | – | 3350 nM | – | 2610 nM | – | – | – | – | CC(C)(N)c1ccc(-c2nc(Nc3cccc(Br)c3)ncc2Cl)cc1
9 | 391 nM | – | 797 nM | 439 nM | – | – | – | 431 nM | – | 399 nM | – | – | – | – | Cc1nc(C)c(-c2nc(Nc3ccc(CCN(C)C)cc3)ncc2Cl)s1
10 | 84 nM | – | 7 nM | 48 nM | – | – | – | 75 nM | – | 50 nM | – | – | – | – | CN(C)CCc1ccc(Nc2ncc(Cl)c(-c3c[nH]c4ccccc34)n2)cc1
11 | 321 nM | – | 103 nM | 847 nM | – | – | – | 596 nM | – | 30 nM | – | – | – | – | CN(C)CCc1ccc(Nc2ncc(Cl)c(-c3ccc4[nH]ccc4c3)n2)cc1
12 | 446 nM | – | 15 nM | 1770 nM | – | – | – | 472 nM | – | 336 nM | – | – | – | – | CN(C)CCc1ccc(Nc2ncc(Cl)c(-c3ccc4cc[nH]c4c3)n2)cc1
13 | 470 nM | – | 455 nM | 334 nM | – | – | – | 1290 nM | – | 774 nM | – | – | – | – | CN(C)CCc1ccc(Nc2ncc(Cl)c(-c3cccc4cc[nH]c34)n2)cc1
14 | 1300 nM | – | 76 nM | 1610 nM | – | – | – | 811 nM | – | 868 nM | – | – | – | – | CN1CCN(CCc2ccc(Nc3ncc(Cl)c(-c4ccc(C(C)(C)N)cc4)n3)cc2)CC1
15 | 84 nM | – | 216 nM | 540 nM | – | – | – | 292 nM | – | 210 nM | – | – | – | – | CN(C)CCc1ccc(Nc2ncc(Cl)c(-c3cccc4[nH]ccc34)n2)cc1
16 | 885 nM | – | 33 nM | 1060 nM | – | – | – | 542 nM | – | 175 nM | – | – | – | – | CNCCc1ccc(Nc2ncc(Cl)c(-c3ccc(C(C)(C)N)cc3)n2)cc1
17 | 1680 nM | – | 19 nM | 1140 nM | – | – | – | 500 nM | – | 163 nM | – | – | – | – | CN(C)CCc1ccc(Nc2ncc(Cl)c(-c3ccc(C(C)(C)N)cc3)n2)cc1
18 | 2450 nM | 25 mL/min/kg | 37 nM | 1240 nM | 348 min | 6.12 µM·h | 590 nM | 2080 nM | 10.1 L/kg | 2570 nM | 40% | 3.06 µM·h | 276 min | 960 nM | CCN1CCN(CCc2ccc(Nc3ncc(Cl)c(-c4ccc5cc[nH]c5c4)n3)cc2)CC1
